From ChEMBL document CHEMBL2380244, “Optimized chemical probes for REV-ERBα” (J Med Chem, 2013)
Activity calls are given as the source filed them. No cut-off for these calls is given here.

Tests used:
Homo sapiens = species: Homo sapiens; assay: Selectivity ratio of IC50 for LXRalpha (unknown origin) to EC50 for biotinylated REV-ERBalpha (unknown origin)
[1] = molecular target: T1, Oxysterols receptor LXR-alpha (Homo sapiens, UniProt Q13133); assay: Binding affinity to LXRalpha (unknown origin) by radioligand displacement assay
T1 sequence (Q13133 whole entry): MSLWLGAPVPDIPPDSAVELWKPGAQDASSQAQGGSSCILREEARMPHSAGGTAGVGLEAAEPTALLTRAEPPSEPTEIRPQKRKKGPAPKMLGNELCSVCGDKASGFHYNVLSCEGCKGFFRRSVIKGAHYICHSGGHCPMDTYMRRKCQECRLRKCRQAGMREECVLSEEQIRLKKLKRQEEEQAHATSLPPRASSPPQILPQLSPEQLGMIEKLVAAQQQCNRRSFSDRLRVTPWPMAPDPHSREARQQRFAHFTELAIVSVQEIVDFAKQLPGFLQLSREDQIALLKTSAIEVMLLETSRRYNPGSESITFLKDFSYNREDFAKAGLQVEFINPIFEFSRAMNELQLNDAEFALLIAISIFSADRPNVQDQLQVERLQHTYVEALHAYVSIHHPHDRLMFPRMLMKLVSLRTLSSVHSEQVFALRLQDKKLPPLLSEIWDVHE

[2] = molecular target: T2, Nuclear receptor subfamily 1 group D member 1 (Homo sapiens, UniProt P20393); assay: Agonist activity at biotinylated REV-ERBalpha (unknown origin) assessed as increase in biotinylated NCOR peptide recruitment after 1 hr by FRET assay
T2 sequence (P20393 whole entry): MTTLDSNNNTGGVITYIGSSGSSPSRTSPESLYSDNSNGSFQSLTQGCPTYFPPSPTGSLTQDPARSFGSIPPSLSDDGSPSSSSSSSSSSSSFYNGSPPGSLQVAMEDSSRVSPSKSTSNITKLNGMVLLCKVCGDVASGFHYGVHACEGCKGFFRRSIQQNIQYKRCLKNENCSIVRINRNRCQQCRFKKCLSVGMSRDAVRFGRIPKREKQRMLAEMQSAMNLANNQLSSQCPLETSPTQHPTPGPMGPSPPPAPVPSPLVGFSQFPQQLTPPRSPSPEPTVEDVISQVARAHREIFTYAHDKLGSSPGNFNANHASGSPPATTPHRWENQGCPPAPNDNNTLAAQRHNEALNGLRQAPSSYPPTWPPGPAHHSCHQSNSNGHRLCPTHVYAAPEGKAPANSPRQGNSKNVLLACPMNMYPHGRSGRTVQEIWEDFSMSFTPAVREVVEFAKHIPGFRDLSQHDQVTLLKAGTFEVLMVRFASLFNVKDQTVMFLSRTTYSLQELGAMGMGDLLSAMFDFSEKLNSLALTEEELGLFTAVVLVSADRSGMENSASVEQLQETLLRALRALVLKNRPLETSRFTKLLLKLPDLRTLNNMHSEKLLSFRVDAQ
Summary of the method: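 TR-FRET: 20 nM biotinylated REV-ERBα pre-complexed with 10 nM APC-streptavidin, excess biotin added, then mixed with 20 nM biotinylated NCOR1 on 10 nM Eu-streptavidin. MOPS pH 7.5 buffer with NaF, CHAPS, BSA and 10 mM DTT. Added to compound (serial DMSO dilutions of 10 mM stocks), 1 h at RT, Eu/APC read. Data normalized to basal and minimal HTRF, fitted to a 4-parameter logistic.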

[3] = molecular target: T3, Nuclear receptor subfamily 1 group D member 1 (Homo sapiens) (UniProt P20393); assay: Agonist activity at REV-ERBalpha in human U2OS cells assessed as delay of peak of second cycle at 20 uM by luciferase reporter gene assay relative to DMSO-treated control; type: cell-based
T3 sequence (whole entry): T2 sequence (P20393 whole entry)
Summary of the method: (§1)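 U2OS cells stably carrying a mouse Bmal1-promoter luciferase reporter (hygromycin-selected clone) seeded at confluence in 384-well format. Rhythms synchronized by media change and checked over 48 h. Compound added, then bioluminescence recorded in real time every 20 min for 72 h in a temperature-controlled luminometer. Cells then washed and recovery oscillations in full growth medium monitored as a toxicity counter-screen.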

[4] = molecular target: T3, Nuclear receptor subfamily 1 group D member 1 (Homo sapiens); assay: Agonist activity at REV-ERBalpha in human U2OS cells assessed as suppression of BMAL1 expression at 20 uM after 40 hrs by luciferase reporter gene assay relative to DMSO-treated control; type: cell-based; summary of the method: as §1
THP-1 = assay: Cytotoxicity against human THP1 cells assessed as cell viability measured ATP level at 10 uM after 6 hrs by celltiter-glo assay; type: cell-based; conditions: thp-1, 6 h
Summary of the method: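 THP-1 cells incubated six hours with compound. CellTiter-Glo added for 15 min, then luminescence read.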

[5] = molecular target: T4, Oxysterols receptor LXR-alpha (Homo sapiens) (UniProt Q13133); assay: Agonist activity at LXRalpha in human THP1 cells assessed as effect on LPS-stimulated ABCA1 mRNA expression at 1 uM after 6 hrs by RT-qPCR analysis; type: cell-based; conditions: THP-1
T4 sequence (whole entry): T1 sequence (Q13133 whole entry)
Summary of the method: (§2)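 THP-1 cells (RPMI1640 + 10% FBS, kept at 3×10^5–8×10^5 cells/mL) stimulated with LPS 10 mcg/mL with DMSO or compound at 1 μM, in triplicate. After six hours the cells were lysed and transcripts quantified by RT-qPCR against TATA box binding protein as housekeeping gene. Groups compared by one-way ANOVA with post-hoc Dunnett's.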

[6] = molecular target: T3, Nuclear receptor subfamily 1 group D member 1 (Homo sapiens); assay: Agonist activity at REV-ERBalpha in human THP1 cells assessed as downregulation of LPS-stimulated IL-6 mRNA expression at 1 uM after 6 hrs by RT-qPCR analysis; type: cell-based; conditions: THP-1; summary of the method: as §2
[7] = molecular target: T3, Nuclear receptor subfamily 1 group D member 1 (Homo sapiens); assay: Agonist activity at biotinylated REV-ERBalpha (unknown origin) assessed as biotinylated PGC1-beta peptide recruitment after 20 mins by Greiner assay
Summary of the method: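 Biotinylated peptides (final 20 nM) with Eu-W1024 streptavidin (final 20 nM), 20 min RT. Biotinylated REV-ERBα (20 nM) with APC-streptavidin (10 nM), 20 min RT, then 20-fold excess biotin, 15 min RT. Receptor solution added to peptide plates, Eu/APC TR-FRET read. Four wells per peptide averaged, with standard deviation.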

[8] = molecular target: T3, Nuclear receptor subfamily 1 group D member 1 (Homo sapiens); assay: Agonist activity at REV-ERBalpha in human U2OS cells assessed as suppression of BMAL1 oscillation measured for 72 hrs by luciferase reporter gene assay; type: cell-based; summary of the method: as §1
[9] = molecular target: T4, Oxysterols receptor LXR-alpha (Homo sapiens); assay: Agonist activity at LXRalpha in human THP1 cells assessed as upregulation of LPS-stimulated ABCA1 mRNA expression at 10 uM after 6 hrs by RT-qPCR analysis; type: cell-based; conditions: THP-1
Summary of the method: (§3)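 THP-1 cells sub-cultured in RPMI1640 with 10% FBS, stimulated with LPS 10 μg/mL in presence of DMSO or compound at 10 μM. Transcript read-out by RT-qPCR, normalized to TATA box binding protein.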

[10] = molecular target: T3, Nuclear receptor subfamily 1 group D member 1 (Homo sapiens); assay: Agonist activity at REV-ERBalpha in human THP1 cells assessed as downregulation of LPS-stimulated IL-6 mRNA expression at 10 uM after 6 hrs by RT-qPCR analysis; type: cell-based; conditions: THP-1; summary of the method: as §3

Row | Structure (SMILES) | Ratio IC50/EC50 (Homo sapiens) | IC50 [1] [µM] | EC50 [2] [µM] | TIME [3] [h] | Activity [4] [%] | Activity [5] | Activity [6] | Activity [7] | Activity [8] | Activity [9] | Activity [10] | Activity (THP-1)
1 | N#Cc1ccc(CN(Cc2cccnc2)Cc2ccccc2F)s1 |  | 32 | > 50 | 0 | 6 |  |  |  |  |  |  | 
2 | CCCCCNC(=O)N1CCC(CN(Cc2ccc(Cl)cc2)Cc2ccc([N+](=O)[O-])s2)C1 (stereo unspecified) [SR9011] |  |  | > 50 | 1.3 | 20 |  |  | Dose-dependent effect |  |  |  | 
3 | CCOC(=O)N1CCC(CN(Cc2ccc(Cl)cc2)Cc2ccc([N+](=O)[O-])s2)C1 (stereo unspecified) |  |  |  | 1.3 | 14 |  |  | Dose-dependent effect |  |  |  | 
4 | Clc1ccc(CN(Cc2cccnc2)Cc2ncc[nH]2)cc1 |  | > 100 | > 50 |  |  |  |  |  |  |  |  | 
5 | COc1ccc(CN(Cc2cccnc2)Cc2ccc(C#N)s2)cc1 | > 160 | > 100 | 0.63 |  |  |  |  |  |  |  |  | 
6 | COc1cccc(CN(Cc2cccnc2)Cc2ccc([N+](=O)[O-])s2)c1 | 25 | 10 | 0.4 | 0.5 | 42 |  |  |  |  |  |  | 
7 | Clc1ccc(CN(Cc2cccnc2)Cc2nccs2)cc1 |  | 50 | > 50 |  |  |  |  |  |  |  |  | 
8 | Clc1ccc(CN(Cc2cccnc2)Cc2sccc2-n2cccc2)cc1 | 63 | 40 | 0.63 | 0 | 30 |  |  |  |  |  |  | 
9 | CC(C)(C)OC(=O)CN(Cc1ccc(Cl)cc1)Cc1ccc([N+](=O)[O-])s1 [GSK-4112] | 10 | 5 | 0.5 | 0 | 6 |  |  | Dose-dependent effect |  | Active | Active | 
10 | O=[N+]([O-])c1ccc(CN(Cc2cccnc2)Cc2cccc(C(F)(F)F)c2)s1 | 40 | 16 | 0.4 |  |  |  |  |  |  |  |  | 
11 | O=[N+]([O-])c1ccc(CN(Cc2ccccc2)Cc2ccc(Cl)cc2)s1 | > 1000 | > 100 | 0.1 |  |  |  |  |  |  |  |  | 
12 | N#Cc1ccc(CN(Cc2cccnc2)Cc2cc(F)ccc2F)s1 | 10 | 6.3 | 0.63 | 0 | 27 |  |  |  |  |  |  | 

Now from value to compound, other results behind:

Row | Ratio IC50/EC50 (Homo sapiens) | IC50 [1] [µM] | EC50 [2] [µM] | TIME [3] [h] | Activity [4] [%] | Activity [5] | Activity [6] | Activity [7] | Activity [8] | Activity [9] | Activity [10] | Structure (SMILES) | Activity (THP-1)
13 | 79 | 13 | 0.16 |  |  |  |  |  |  |  |  | O=[N+]([O-])c1ccc(CN(Cc2ccc(Cl)cc2)Cc2cccnc2)s1 | 
14 | 160 | 32 | 0.2 |  |  |  |  |  |  |  |  | COc1ccc(CN(Cc2cccnc2)Cc2ccc([N+](=O)[O-])s2)cc1 | 
15 |  | 20 | 0.2 | 0 | 23 | inactive | Active |  |  |  |  | N#Cc1ccc(CN(Cc2ccc(Cl)cc2)Cc2cccnc2)s1 | Non-toxic
16 | 250 | 40 | 0.16 | 0 | 14 | inactive | Active |  |  |  |  | O=[N+]([O-])c1ccc(CN(Cc2ccc(F)cc2)Cc2cccnc2)s1 | Non-toxic
17 | 1260 | 63 | 0.05 | 0 | 21 | inactive | Active |  | Dose-dependent effect |  |  | Cc1cc(Cl)ccc1CN(Cc1ccc(Cl)cc1)Cc1ccc([N+](=O)[O-])s1 | Non-toxic
18 | 100 | 40 | 0.4 | 0 | 24 |  |  |  |  |  |  | Clc1ccc(CN(Cc2cccnc2)Cc2cc3ccccc3s2)cc1 | 
19 | 130 | 32 | 0.25 | 0 | 16 |  |  |  |  |  |  | Cc1sc(CN(Cc2ccc(Cl)cc2)Cc2cccnc2)cc1Br | 
20 | 130 | 25 | 0.2 | 0.8 | 41 |  |  |  |  |  |  | Cc1cccc(CN(Cc2cccnc2)Cc2ccc([N+](=O)[O-])s2)c1 | 
21 | 100 | 16 | 0.16 | 0 | 21 |  |  |  |  |  |  | CC(C)CCN(Cc1ccc(Cl)cc1)Cc1ccc([N+](=O)[O-])s1 | 
22 | 160 | 32 | 0.2 | 0 | 37 |  |  |  |  |  |  | Cc1ccccc1CN(Cc1cccnc1)Cc1ccc([N+](=O)[O-])s1 | 
23 | 250 | 40 | 0.16 | 0 | 23 |  |  |  |  |  |  | Cc1ccc(CN(Cc2cccnc2)Cc2ccc([N+](=O)[O-])s2)cc1 | 
24 | 320 | 20 | 0.063 | 0 | 38 |  |  |  |  |  |  | O=[N+]([O-])c1ccc(CN(Cc2ccc(Cl)cc2)Cc2ccccc2F)s1 | 
25 | 79 | 16 | 0.2 | 0 | 37 | inactive | Active |  |  |  |  | N#Cc1ccc(CN(Cc2cccnc2)Cc2ccc(F)c(F)c2)s1 | Non-toxic
26 |  |  | 0.2 |  |  |  |  |  |  |  |  | N#Cc1ccc(CN(Cc2ccc(F)cc2)Cc2cccnc2)s1 | 
